Data published in ChEMBL document CHEMBL1142668, “Synthesis and biological evaluation of neutral and zwitterionic 3-carboranyl thymidine analogues for boron neutron capture therapy” (J Med Chem, 2005).

How the values were obtained:
L929 = experiment: Mean phosphorylation rate of 10 uM compound by recombinant human thymidine kinase 1 (cytosolic) expressing wild type L929 tumor cells; format: functional
How it was run: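 Purified recombinant human TK1 (50 ng) with 10 µM substrate, final DMSO 1%, 100 µM ATP spiked with 0.03 µM [γ-32P]-ATP, in 50 mM Tris-HCl pH 7.6, 5 mM MgCl2, 125 mM KCl, 10 mM DTT, 0.5 mg/mL BSA. Run at 37 °C for 20 min, then 95 °C for 2 min. Products separated by PEI-cellulose TLC and read by phosphorimager. Rate expressed relative to thymidine, using one enzyme batch.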

[1] = Mean retention time in reversed phase HPLC (RP-18); format: ADME

| Retention time [1] [min] | Compound | Phosphorylation rate (L929; Mus musculus) [%] | Phosphorylation rate (L929) [%] |
| --- | --- | --- | --- |
|  | 3-[2-(7-Amino-closo-m-carboran-1-yl)-ethan-1-yl]thymidine | 71.9 |  |
|  | 3-[2-(7-Amino-closo-m-carboran-1-yl)ethoxyethyl]thymidine | 48.4 |  |
|  | 3-[2-(7-Ammonium-nido-m-carboran-1-yl)ethan-1-yl]-thymidine | 89.4 |  |
|  | 3-[2-(7-Ammonium-nido-m-carboran-1-yl)ethoxyethyl]-thymidine | 75.1 |  |
|  | 3-[3-(7-Amino-closo-m-carboran-1-yl)propan-1-yl]thymidine | 58.2 |  |
|  | 3-[3-(7-Ammonium-nido-m-carboran-1-yl)propan-1-yl]-thymidine | 64.6 |  |
|  | 3-[4-(7-Amino-closo-m-carboran-1-yl)butan-1-yl]thymidine | 58 |  |
|  | 3-[4-(7-Ammonium-nido-m-carboran-1-yl)butan-1-yl]-thymidine | 63.8 |  |
|  | 3-[5-(7-Amino-closo-m-carboran-1-yl)hexan-1-yl]thymidine | 14.2 |  |
|  | 3-[5-(7-Amino-closo-m-carboran-1-yl)pentan-1-yl]thymidine | 45.1 |  |
|  | 3-[5-(7-Ammonium-nido-m-carboran-1-yl)pentan-1-yl]thymidine | 50.7 |  |
|  | 3-[6-(7-Ammonium-nido-m-carboran-1-yl)hexan-1-yl]-thymidine | 45.4 |  |
|  | 3-[(closo-o-Caboran-1-yl)methyl]thymidine | 9.6 |  |
| 11.79 | C#CCn1c(=O)c(C)cn([C@H]2CC(O)[C@@H](CO)O2)c1=O (single isomer, unassigned) |  | 102 |
| 12.22 | Cc1cn([C@H]2C[C@H](N=[N+]=[N-])[C@@H](CO)O2)c(=O)[nH]c1=O [ZIDOVUDINE] |  | 52 |
|  | N5-20H | 41 |  |

| Compound | Retention time [1] [min] | Phosphorylation rate (L929; Mus musculus) [%] | Phosphorylation rate (L929) [%] |
| --- | --- | --- | --- |
| Cc1cn([C@H]2C[C@H](O)[C@@H](CO)O2)c(=O)[nH]c1=O [DOXRIBTIMINE] | 8.72 |  | 100 |
